One test concerns A549. Nature of the test: Cytotoxicity against human A549 cells after 72 hrs by MTT assay. Type of test: functional, cell-based. The following applies: A549, 72 h. The method in brief: (§1)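 Freshly trypsinized cells were seeded at 5000–10,000 per well in 96-well plates. […] Attached cells were given MTT (0.5 mg/ml, 1 h), solubilized in DMSO and read at 550 nm. IC₅₀ came from survival curves as mean ± S.E.M., n = 2.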
In general terms: Tetrazolium assays rely on reduction of a dye to a coloured formazan, in cell work by metabolically active cells.

The subject of a further test is HepG2. As to the kind of experiment: Cytotoxicity against human HepG2 cells after 72 hrs by MTT assay. Type of test: functional, cell-based. The following applies: HepG2, 72 h. An outline of the steps:
(§2)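 Freshly trypsinized cells were seeded at 5000–10,000 per well in 96-well plates. Attached cells were given MTT (0.5 mg/ml, 1 h), solubilized in DMSO and read at 550 nm. IC₅₀ came from survival curves as mean ± S.E.M., n = 2.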

The nature of test [1]: Cytotoxicity against human Hep3B cells after 72 hrs by MTT assay. Type of test: functional, cell-based, Hep 3B2. The method in brief: as §2
A further test deals with MDA-MB-231. Nature of the test: Cytotoxicity against human MDA-MB-231 cells after 72 hrs by MTT assay. The following applies: MDA-MB-231, 72 h. Type of test: functional, cell-based. The method in brief:
as §1

The next test deals with MCF7. Nature of the test: Cytotoxicity against human MCF7 cells after 72 hrs by MTT assay. The conditions noted are these: MCF7, 72 h. Type of test: functional, cell-based. The method in brief: as §1
The test system of test [2] is Hepatitis C virus. Nature of the test: Antiviral activity against HCV infected in human Huh7 cells assessed as inhibition of viral replication at 10 uM after 4 days. Type of test: functional, Hepacivirus hominis. The conditions noted are these: Huh-7, 96 h. An outline of the steps:
(§3)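 Ava5 cells, Huh-7 hepatoma cells carrying a subgenomic HCV replicon, seeded at 5 ×10⁴ per well in 24-well plates and treated for 4 days. Cell extracts were normalized by protein assay and 5 µg was run on 8% SDS-PAGE and transferred to PVDF. Blots were blocked in 5% skim milk and probed for NS3 with GAPDH as loading control. Signals came from HRP secondaries and ECL and were quantified by densitometry.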

In test [3] the test system is Hepatitis C virus. As to the kind of experiment: Antiviral activity against HCV infected in human Huh7 cells assessed as inhibition of viral replication at 5 uM after 4 days. Type of test: functional, organism-based. The following applies: Hepacivirus hominis, Huh-7. An outline of the steps:
as §3

The test system of another test is Ca9-22. Nature of the test: Cytotoxicity against human Ca9-22 cells after 72 hrs by MTT assay. Type of test: functional, cell-based. The following applies: Ca9-22, 72 h. An outline of the steps:
as §1

Activity calls are given as the source filed them. The calls are words filed in the database; no cut-off is given here.

In general, IC50 refers to the concentration at which inhibition is half-maximal. A lower IC50 goes with greater potency in that assay. With `CC(C)[C@H](NC(=O)OCC1c2ccccc2-c2ccccc21)C(=O)N[C@H](COC(=O)c1ccccc1)Cc1ccccc1`, the IC50 (with A549; with HepG2; in test [1]; in the test with MDA-MB-231; with MCF7) was over 55 µM throughout.
For orientation: inhibition means the change of the read-out against control, counted positive when it falls. As to `O=C(N[C@@H](Cc1ccc(O)cc1)C(=O)N[C@@H](COC(=O)c1ccccc1)Cc1ccccc1)OCC1c2ccccc2-c2ccccc21`, the IC50 (in the test on HepG2; in test [1]; in the test with MDA-MB-231; in the test with MCF7) was over 55 µM each time. Moreover, the inhibition at 10 µM with Hepatitis C virus [2] stood at 87%. Further, the inhibition result in the test with Hepatitis C virus [3] is “inactive”.
Consider `O=C(N[C@@H](Cc1ccccc1)C(=O)N[C@@H](COC(=O)c1ccccc1)Cc1ccccc1)OCC1c2ccccc2-c2ccccc21`, for which the IC50 (in test [1]; in the test on MDA-MB-231; in the test on Ca9-22; with MCF7) was over 55 µM each time.
Take `O=C(N[C@@H](Cc1ccc2ccccc2c1)C(=O)N[C@H](COC(=O)c1ccccc1)Cc1ccccc1)OCC1c2ccccc2-c2ccccc21`: the IC50 (in the test with A549; in the test with HepG2; in test [1]; with MDA-MB-231; with Ca9-22; in the test on MCF7) was over 55 µM in each case.
`O=C(N[C@@H](Cc1ccc2ccccc2c1)C(=O)N[C@@H](COC(=O)c1ccccc1)Cc1ccccc1)OCC1c2ccccc2-c2ccccc21` showed an IC50 with MDA-MB-231 of over 55 µM.
Turning to `O=C(N[C@@H](Cc1ccc2ccccc2c1)C(=O)N[C@@H](CO)Cc1ccccc1)OCC1c2ccccc2-c2ccccc21`, the half-maximal inhibitory concentration (IC50) in the test with A549, with MDA-MB-231 and in the test with MCF7 was over 55 µM each time.
In the case of `COc1cccc2c1C(=O)c1c(O)c3c(c(O)c1C2=O)C[C@@](O)(C(=O)CO)C[C@@H]3O[C@H]1C[C@H](N)[C@H](O)[C@H](C)O1` [DOXORUBICIN], the IC50 came out at 0.4 µM with A549, 0.1 µM in the test with MDA-MB-231 and 1.3 µM in the test on Ca9-22.
For the molecule `O=C(N[C@@H](Cc1ccccc1)C(=O)N[C@H](COC(=O)c1ccccc1)Cc1ccccc1)OCC1c2ccccc2-c2ccccc21`, the IC50 (in the test on HepG2; in test [1]; with MDA-MB-231; with Ca9-22; in the test on MCF7) was over 55 µM in each case.
For `CC(=O)OC[C@H](Cc1ccccc1)NC(=O)[C@H](Cc1ccc2ccccc2c1)NC(=O)OCC1c2ccccc2-c2ccccc21`, the concentration for half-maximal inhibition (IC50) in test [1] was over 55 µM.
With `O=C(N[C@@H](Cc1c[nH]c2ccccc12)C(=O)N[C@H](CO)Cc1ccccc1)OCC1c2ccccc2-c2ccccc21`, the IC50 (in test [1]; with MDA-MB-231; in the test with Ca9-22; in the test with MCF7) was over 55 µM throughout.
In the test on HepG2, `O=C(N[C@@H](Cc1ccc(O)cc1)C(=O)N[C@H](COC(=O)c1ccccc1)Cc1ccccc1)OCC1c2ccccc2-c2ccccc21` yielded an IC50 of over 55 µM.
As for `O=C(N[C@@H](Cc1ccc(O)cc1)C(=O)N[C@H](CO)Cc1ccccc1)OCC1c2ccccc2-c2ccccc21`, the IC50 with A549, with MDA-MB-231 and in the test with MCF7 was over 55 µM in each case.
In the case of `CC(C)[C@H](NC(=O)OCC1c2ccccc2-c2ccccc21)C(=O)N[C@@H](CO)Cc1ccccc1`, the half-maximal inhibitory concentration (IC50) with A549, with MDA-MB-231 and with MCF7 was over 55 µM in each case.
Consider `O=C(N[C@@H](Cc1ccc2ccccc2c1)C(=O)N[C@H](CO)Cc1ccccc1)OCC1c2ccccc2-c2ccccc21`, for which the half-inhibitory concentration (IC50) (in test [1]; with MDA-MB-231; with MCF7) was over 55 µM each time.
The molecule `CC(=O)OC[C@@H](Cc1ccccc1)NC(=O)[C@H](Cc1ccc2ccccc2c1)NC(=O)OCC1c2ccccc2-c2ccccc21` displayed an IC50 with MDA-MB-231 of over 55 µM.
For `O=C(N[C@@H](Cc1ccccc1)C(=O)N[C@H](CO)Cc1ccccc1)OCC1c2ccccc2-c2ccccc21`, the concentration for half-maximal inhibition (IC50) (in the test with A549; with HepG2; in test [1]; with MDA-MB-231; in the test on Ca9-22; with MCF7) was over 55 µM throughout.
As for `CC(=O)OC[C@@H](Cc1ccccc1)NC(=O)[C@H](Cc1ccccc1)NC(=O)OCC1c2ccccc2-c2ccccc21`, the IC50 in the test on MCF7 was over 55 µM.
With `CC(=O)OC[C@H](Cc1ccccc1)NC(=O)[C@@H](NC(=O)OCC1c2ccccc2-c2ccccc21)C(C)C`, the IC50 (in the test with A549; in test [1]; with MDA-MB-231; in the test with Ca9-22; in the test on MCF7) was over 55 µM each time.
As for `O=C(N[C@@H](Cc1c[nH]c2ccccc12)C(=O)N[C@@H](COC(=O)c1ccccc1)Cc1ccccc1)OCC1c2ccccc2-c2ccccc21`, in the test with Hepatitis C virus [2], the inhibition at 10 µM is 72%. Moreover, the inhibition result with Hepatitis C virus [3] is “inactive”.
Regarding `CC(C)[C@H](NC(=O)OCC1c2ccccc2-c2ccccc21)C(=O)N[C@H](CO)Cc1ccccc1`, the 50% inhibitory concentration (IC50) (in the test with A549; in test [1]; in the test with MDA-MB-231; in the test on MCF7) was over 55 µM each time.
On to `CC(=O)OC[C@H](Cc1ccccc1)NC(=O)[C@H](Cc1ccccc1)NC(=O)OCC1c2ccccc2-c2ccccc21`, for which the half-maximal inhibitory concentration (IC50) (in the test with HepG2; in test [1]; in the test on MDA-MB-231; with Ca9-22; with MCF7) was over 55 µM each time.
Take `CC(C)[C@H](NC(=O)OCC1c2ccccc2-c2ccccc21)C(=O)N[C@@H](COC(=O)c1ccccc1)Cc1ccccc1`: the IC50 in the test on A549, in the test with HepG2, in the test on MDA-MB-231 and with MCF7 was over 55 µM in each case.
As for `CC(=O)OC[C@@H](Cc1ccccc1)NC(=O)[C@H](Cc1ccc(O)cc1)NC(=O)OCC1c2ccccc2-c2ccccc21`, the IC50 in the test with A549, with MDA-MB-231 and in the test with MCF7 was over 55 µM throughout.
Turning to `CC(=O)OC[C@H](Cc1ccccc1)NC(=O)[C@H](Cc1ccc(O)cc1)NC(=O)OCC1c2ccccc2-c2ccccc21`, the IC50 (in the test with A549; in test [1]; with MDA-MB-231; in the test with Ca9-22; in the test with MCF7) was over 55 µM each time.
Take `CC(=O)OC[C@H](Cc1ccccc1)NC(=O)[C@H](Cc1c[nH]c2ccccc12)NC(=O)OCC1c2ccccc2-c2ccccc21`: the half-maximal inhibitory concentration (IC50) (in test [1]; in the test with MCF7) was over 55 µM in each case.
Take `O=C(N[C@@H](Cc1ccccc1)C(=O)N[C@@H](CO)Cc1ccccc1)OCC1c2ccccc2-c2ccccc21`: the IC50 (with A549; in the test with HepG2; in test [1]; in the test with MDA-MB-231; in the test with Ca9-22; in the test on MCF7) was over 55 µM in each case.

Values taken from ChEMBL document CHEMBL1165906, “Cytotoxic N-(fluorenyl-9-methoxycarbonyl) (Fmoc)-dipeptides: structure-activity relationships and synergistic studies” (Eur J Med Chem, 2010).
